Results from different studies.
Compare with care: the assays were run in different laboratories.

| SMILES | species | sample | route | dose | setting | Tmax [h] |
| --- | --- | --- | --- | --- | --- | --- |
| CC(C)(Sc1ccncc1-c1ccc(C#N)c2ccccc12)C(=O)O | male human | plasma | oral | 10 mg | multiple doses, once daily | 1 |
| NS(=O)(=O)NCCNc1nonc1C(=NO)Nc1ccc(F)c(Br)c1 | human | plasma | oral | 50 mg | multiple doses, once daily, steady state, patients | 2 |
| C[C@@H](Nc1cc(F)cc(F)c1)c1cc(C(=O)N(C)C)cc2c(=O)cc(N3CCOCC3)oc12 | human | plasma | oral | 300 mg | single dose, patients | 1.21 |
| COc1cc(N2CCC(N3CCN(C)CC3)CC2)ccc1Nc1ncnc(Nc2ccccc2S(=O)(=O)C(C)C)n1 | human | plasma | oral | 50 mg | multiple doses, patients | 2.99 |
| CCc1nc(C(N)=O)c(Nc2ccc(N3CCC(N4CCN(C)CC4)CC3)c(OC)c2)nc1NC1CCOCC1 | human | plasma | oral | 40 mg | multiple doses, patients | 4.01 |
| C=CC(=O)N(C)CCOc1c(N)ncnc1-c1cc(F)cc(NC(=O)c2ccc(C3CC3)cc2F)c1C | human | blood | oral | 400 mg | single dose, healthy volunteers | 1.24 |
| CC(C)n1cc(C#N)c2cc(-n3cc(C(=O)O)cn3)ccc21 | human | plasma | oral | 100 mg | multiple doses, once daily, steady state | 2.5 |
| CS(=O)(=O)CCC#N | human | plasma | oral | 100 mg | single dose, fasted | 2 |
| COc1ccc([C@@H]2CN(C(=O)[C@@H](O)CO)C[C@@]2(C)[C@@H](C)O)cc1OC1CN(c2ccc(C)cn2)C1 | human | plasma | oral | 5 mg | single dose, healthy volunteers | 1.5 |
| Cn1cc(-c2ccc(S(=O)(=O)[C@@H]3C[C@@H](C(=O)NC4(C#N)CC4)N(C(=O)C4(C(F)(F)F)CC4)C3)c(C(F)(F)F)c2)cn1 | human | plasma | oral | 300 mg | single dose, fasted, healthy volunteers | 3.5 |
| CC(C)(O)c1ccccc1-c1ccc2[nH]c(/C=C/c3ccc(C(F)(F)F)cc3)nc2c1 | male human | plasma | oral | 2 mg | single dose, fasted | 3.94 |
| C#C[C@]1(COP(=O)(O)OP(=O)(O)OP(=O)(O)O)O[C@@H](n2cnc3c(N)nc(F)nc32)C[C@@H]1O | human | plasma | oral | 5 mg | single dose | 9 |
| CCc1nc2c(C)cc(N3CCN(CC(=O)N4CC(O)C4)CC3)cn2c1N(C)c1nc(-c2ccc(F)cc2)c(C#N)s1 | human | plasma | intravenous | 0.1 mg | fasted, healthy volunteers | 0 |
